Measurements from ChEMBL document CHEMBL3271970, “Radiopharmaceuticals. 16. Halogenated dopamine analogs. Synthesis and radiolabeling of 6-iododopamine and tissue distribution studies in animals” (J Med Chem, 1976).

Legend:
[1] = test system: Mus musculus; assay: Biodistribution in thyroid gland of mouse assessed per organ at 8 to 11 x 10^-8 mol, iv measured after 60 mins; type: ADME, organism-based; settings: in vivo, 1 h
Procedure, shortened: (§1)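 Tracer labelled with either 123I or 131I, in water or saline, used within 30 min of preparation. Mice dosed iv at 8-11 × 10^-8 mol/mouse and killed by ether overdose. Organs counted as % dose/organ ± SD, n = 3-10 mice per time point.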

[2] = test system: Rattus norvegicus; assay: Biodistribution in adrenal cortex of rat assessed per organ at 3.6 x 10^-8 mol, iv measured after 60 mins; type: ADME, organism-based; settings: in vivo, 1 h
Procedure, shortened: (§2)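 [131I]-6-iododopamine in water or saline, used within 30 min of preparation. Injected iv at 3.6 × 10^-8 mol/rat. Rats killed by ether overdose at 5, 30 or 60 min, or at 2, 4 or 24 h. Tissue radioactivity expressed as % dose/organ, mean ± SD of four rats.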

[3] = Biodistribution in adrenal cortex of mongrel dog assessed per organ at 1.29 x 10^-6 mol, iv measured after 24 hrs; type: ADME, organism-based, Canis lupus familiaris; settings: in vivo
Procedure, shortened: (§3)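 Radioiodinated ([123I] or [131I]) 6-iododopamine in water or saline, used within 30 min of preparation. Given iv at 1.29 × 10^-6 mol/dog; one dog per time point, killed at 2 or 24 h. Large organs counted as three samples and averaged; adrenals and thyroid taken intact and counted. Expressed as % dose/organ.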

[4] = test system: Blood; assay: Biodistribution in blood of rat at 3.6 x 10^-8 mol, iv measured after 60 mins; type: ADME, organism-based; settings: in vivo, 1 h
Procedure, shortened: (§4)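 [131I]-6-iododopamine in water or saline, used within 30 min of preparation. Injected iv at 3.6 × 10^-8 mol/rat. Rats killed by ether overdose at 5 min to 24 h. Blood radioactivity expressed as % dose/g, mean ± SD of four rats.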

[5] = test system: Kidney; assay: Biodistribution in kidney of rat assessed per organ at 3.6 x 10^-8 mol, iv measured after 2 hrs; type: ADME, organism-based; settings: in vivo; procedure, shortened: as §2
[6] = Biodistribution in thyroid gland of mongrel dog assessed per organ at 1.29 x 10^-6 mol, iv measured after 2 hrs; type: ADME, organism-based, Canis lupus familiaris; settings: in vivo
Procedure, shortened: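 Radioiodine-labelled tracer given at 1.29 × 10^-6 mol/dog. One dog per time point, killed at 2 or 24 h. Thyroids and other small organs were taken intact and counted. Large organs were sampled three times and averaged. Result given as % dose/organ.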

[7] = test system: Rattus norvegicus; assay: Biodistribution in adrenal cortex of rat assessed per organ at 3.6 x 10^-8 mol, iv measured after 4 hrs; type: ADME, organism-based; settings: in vivo; procedure, shortened: as §2
[8] = test system: Adrenal medulla; assay: Biodistribution in adrenal medulla of rat assessed per organ at 3.6 x 10^-8 mol, iv measured after 5 mins; type: ADME, organism-based; settings: in vivo; procedure, shortened: as §2
[9] = test system: Mus musculus; assay: Biodistribution in adrenal gland of mouse assessed per organ at 8 to 11 x 10^-8 mol, iv measured after 30 mins; type: ADME, organism-based; settings: in vivo, 0.5 h
Procedure, shortened: (§5)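 [131I]- or [123I]-6-iododopamine in water or saline, used within 30 min of preparation. Injected iv at 8-11 × 10^-8 mol/mouse. Mice killed by ether overdose at 5-240 min; 3-10 mice per time point. Tissue radioactivity expressed as % dose/organ ± SD.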

[10] = test system: Liver; assay: Biodistribution in liver of rat assessed per organ at 3.6 x 10^-8 mol, iv measured after 4 hrs; type: ADME, organism-based; settings: in vivo
Procedure, shortened: (§6)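 [131I]-labelled tracer in water or saline, injected within 30 min of preparation. Rats given 3.6 × 10^-8 mol/rat iv, killed by ether overdose at each time point. Organs excised and radioactivity counted as % dose/organ, mean ± SD of four rats.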

[11] = test system: Rattus norvegicus; assay: Biodistribution in thyroid gland of rat assessed per organ at 3.6 x 10^-8 mol, iv measured after 4 hrs; type: ADME, organism-based; settings: in vivo; procedure, shortened: as §6
[12] = test system: Adrenal medulla; assay: Biodistribution in adrenal medulla of rat assessed per organ at 3.6 x 10^-8 mol, iv measured after 30 mins; type: ADME, organism-based; settings: in vivo, 0.5 h; procedure, shortened: as §2
[13] = test system: Kidney; assay: Biodistribution in kidney of rat assessed per organ at 3.6 x 10^-8 mol, iv measured after 60 mins; type: ADME, organism-based; settings: in vivo, 1 h; procedure, shortened: as §2
[14] = test system: Rattus norvegicus; assay: Biodistribution in adrenal cortex of rat assessed per organ at 3.6 x 10^-8 mol, iv measured after 2 hrs; type: ADME, organism-based; settings: in vivo; procedure, shortened: as §2
[15] = test system: Kidney; assay: Biodistribution in kidney of mouse assessed per organ at 8 to 11 x 10^-8 mol, iv measured after 120 mins; type: ADME, organism-based; settings: in vivo, 2 h; procedure, shortened: as §5
[16] = test system: Kidney; assay: Biodistribution in kidney of mouse assessed per organ at 8 to 11 x 10^-8 mol, iv measured after 15 mins; type: ADME, organism-based; settings: in vivo, 0.25 h; procedure, shortened: as §5
[17] = test system: Rattus norvegicus; assay: Biodistribution in thyroid gland of rat assessed per organ at 3.6 x 10^-8 mol, iv measured after 2 hrs; type: ADME, organism-based; settings: in vivo; procedure, shortened: as §6
[18] = test system: Blood; assay: Biodistribution in blood of rat at 3.6 x 10^-8 mol, iv measured after 30 mins; type: ADME, organism-based; settings: in vivo, 0.5 h; procedure, shortened: as §4
[19] = test system: Mus musculus; assay: Biodistribution in adrenal gland of mouse assessed per organ at 8 to 11 x 10^-8 mol, iv measured after 15 mins; type: ADME, organism-based; settings: in vivo, 0.25 h; procedure, shortened: as §5
[20] = test system: Liver; assay: Biodistribution in liver of mouse assessed per organ at 8 to 11 x 10^-8 mol, iv measured after 15 mins; type: ADME, organism-based; settings: in vivo, 0.25 h; procedure, shortened: as §5
[21] = test system: Rattus norvegicus; assay: Biodistribution in adrenal cortex of rat assessed per organ at 3.6 x 10^-8 mol, iv measured after 24 hrs; type: ADME, organism-based; settings: in vivo; procedure, shortened: as §2
[22] = test system: Blood; assay: Biodistribution in blood of rat at 3.6 x 10^-8 mol, iv measured after 24 hrs; type: ADME, organism-based; settings: in vivo; procedure, shortened: as §4
[23] = test system: Liver; assay: Biodistribution in liver of rat assessed per organ at 3.6 x 10^-8 mol, iv measured after 60 mins; type: ADME, organism-based; settings: in vivo, 1 h; procedure, shortened: as §6
[24] = Biodistribution in adrenal cortex of mongrel dog assessed per organ at 1.29 x 10^-6 mol, iv measured after 2 hrs; type: ADME, organism-based, Canis lupus familiaris; settings: in vivo; procedure, shortened: as §3
[25] = test system: Kidney; assay: Biodistribution in kidney of rat assessed per organ at 3.6 x 10^-8 mol, iv measured after 5 mins; type: ADME, organism-based; settings: in vivo; procedure, shortened: as §2
[26] = Biodistribution in kidney of mongrel dog assessed per organ at 1.29 x 10^-6 mol, iv measured after 2 hrs; type: ADME, organism-based, Canis lupus familiaris; settings: in vivo; procedure, shortened: as §3
[27] = test system: Mus musculus; assay: Biodistribution in thyroid gland of mouse assessed per organ at 8 to 11 x 10^-8 mol, iv measured after 240 mins; type: ADME, organism-based; settings: in vivo, 4 h; procedure, shortened: as §1
[28] = test system: Liver; assay: Biodistribution in liver of mouse assessed per organ at 8 to 11 x 10^-8 mol, iv measured after 30 mins; type: ADME, organism-based; settings: in vivo, 0.5 h; procedure, shortened: as §5
[29] = test system: Kidney; assay: Biodistribution in kidney of rat assessed per organ at 3.6 x 10^-8 mol, iv measured after 4 hrs; type: ADME, organism-based; settings: in vivo; procedure, shortened: as §2
[30] = test system: Liver; assay: Biodistribution in liver of mongrel dog assessed per organ at 1.29 x 10^-6 mol, iv measured after 24 hrs; type: ADME, organism-based, Canis lupus familiaris; settings: in vivo; procedure, shortened: as §3
[31] = test system: Adrenal medulla; assay: Biodistribution in adrenal medulla of rat assessed per organ at 3.6 x 10^-8 mol, iv measured after 24 hrs; type: ADME, organism-based; settings: in vivo; procedure, shortened: as §2
[32] = test system: Rattus norvegicus; assay: Biodistribution in thyroid gland of rat assessed per organ at 3.6 x 10^-8 mol, iv measured after 30 mins; type: ADME, organism-based; settings: in vivo, 0.5 h; procedure, shortened: as §6
[33] = test system: Liver; assay: Biodistribution in liver of mouse assessed per organ at 8 to 11 x 10^-8 mol, iv measured after 5 mins; type: ADME, organism-based; settings: in vivo; procedure, shortened: as §5
[34] = test system: Adrenal medulla; assay: Biodistribution in adrenal medulla of rat assessed per organ at 3.6 x 10^-8 mol, iv measured after 4 hrs; type: ADME, organism-based; settings: in vivo; procedure, shortened: as §2
[35] = test system: Liver; assay: Biodistribution in liver of rat assessed per organ at 3.6 x 10^-8 mol, iv measured after 24 hrs; type: ADME, organism-based; settings: in vivo; procedure, shortened: as §6

Molecule `Br.NCCc1cc(O)c(O)cc1[131I]` has a Drug uptake [1] of 0.066 %ID, a Drug uptake [2] of 0.007 %ID and a Drug uptake [3] of 0.0104 %ID. For the same molecule, the Drug uptake [4] was 0.131 %ID, the Drug uptake [5] was 0.168 %ID and the Drug uptake [6] was 0.026 %ID. The Drug uptake [7] was 0.002 %ID, the Drug uptake [8] was 0.0247 %ID and the Drug uptake [9] was 0.014 %ID. It also gave a Drug uptake [10] of 0.265 %ID, a Drug uptake [11] of 0.251 %ID and a Drug uptake [12] of 0.0138 %ID. The Drug uptake [13] was 0.72 %ID, the Drug uptake [14] was 0.0028 %ID and the Drug uptake [15] was 0.78 %ID. For the same molecule, the Drug uptake [16] was 3.44 %ID, the Drug uptake [17] was 0.183 %ID and the Drug uptake [18] was 0.48 %ID. The Drug uptake [19] was 0.015 %ID, the Drug uptake [20] was 3.64 %ID and the Drug uptake [21] was 0.000081 %ID. The Drug uptake [22] was 0.0062 %ID, the Drug uptake [23] was 0.67 %ID and the Drug uptake [24] was 0.0092 %ID. It also gave a Drug uptake [25] of 3.55 %ID, a Drug uptake [26] of 0.77 %ID and a Drug uptake [27] of 0.158 %ID. For the same molecule, the Drug uptake [28] was 2.4 %ID, the Drug uptake [29] was 0.194 %ID and the Drug uptake [30] was 0.48 %ID. For the same molecule, the Drug uptake [31] was 0.0021 %ID, the Drug uptake [32] was 0.062 %ID and the Drug uptake [33] was 7.1 %ID. The Drug uptake [34] was 0.0047 %ID and the Drug uptake [35] was 0.072 %ID.
